Compound activity: PubChem, SRMLSC
Lung fibro prol = blocks proliferation of human lung fibroblasts | LL 47 human lung fibroblast viability, ATP luminescence; stronger effect = lower value | viability, % at 10 µM | 1.1% of 85,000 active | AID 719;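 active = viability at or below 50% in the single dose screen; inactive = viability above 50%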;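 note: compound exposure lasted 72 h before the ATP readout; 100% = median luminescence of untreated cell-only wells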
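test system = LL 47 human lung fibroblasts | amount = 1,150 fibroblasts seeded per well | medium = 15% FBS in IMEM | times = overnight cell rest, 72 h compound treatment at 37 °C | measured by = CellTiter-Glo luminescence measuring cellular ATP | read-out = viability percentage against median untreated-cell control | benchmarks = cell-only wells, no compound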
H69AR growth 86K = growth inhibitors of human H69AR lung tumor cells; H69AR lung tumor viability, ATP luminescence, 72 h; stronger effect = lower value; viability, % at 10 µM; 6% of 85,000 active; AID 598;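 active = viability at or below 40%; inactive = viability above 40%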;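 note: multidrug resistant small cell line overexpressing MRP-1 efflux transporter; 100% = mean luminescence of untreated control wells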
HCT116 PTEN-null = PTEN-deleted cell growth suppression | HCT116 PTEN-null viability, CellTiter-Glo, 60 h; stronger effect = lower value | viability, % at 10 µM | 1.2% of 140,000 active | AID 827;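 active = viability at or below a set limit, 4 SD under the median of all tested compounds, cut at about 3.7% in these data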;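 note: PTEN knockout HCT116 line with beta catenin targeted HCT116 as companion control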
HUVEC prolif 384 = blocks proliferation of human endothelial cells; HUVEC proliferation, CellTiter-Glo luminescence, 72 h; stronger effect = lower value; viability, % at 10 µM (by protocol); 1.1% of 86,000 active;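 active = viability at or below 30%; inactive = viability above 30%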;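 note: 100% = median luminescence of DMSO-only cell control wells on each plate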
bCat KO growth = beta-catenin-lacking colon tumor cell growth suppression; HCT116 beta-catenin knockout viability, CellTiter-Glo, 60 h; stronger effect = lower value; viability, % at 10 µM; 1.5% of 140,000 active;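 active = viability at or under a set limit, the compound median less 4 SD, cut at about 6% in these data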;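 note: 0% = Hyamine 1622 control at 20 µM and 100% = untreated cell control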
Active calls of the source: *. Only a selection was taken, and hits are over-represented in it overall.

Brc1cc(Br)c2ncnc(N3CCCCC3)c2c1 was read as Lung fibro prol 16*, H69AR growth 86K 1.7*, HCT116 PTEN-null 10, HUVEC prolif 384 8.9* and bCat KO growth 5.8*.
C=CCSC1=C(C#N)C(c2ccccc2Cl)C(C(=O)c2cccs2)C(O)(C(F)(F)F)N1 (stereo not given) was read as HCT116 PTEN-null 61 and bCat KO growth 67.
For Cc1ccccc1C(=O)NC1CCN(CC(=O)Nc2nccs2)CC1 the results were Lung fibro prol 94, H69AR growth 86K 16*, HCT116 PTEN-null 110, HUVEC prolif 384 98 and bCat KO growth 97.
`Cc1ccccc1OCC1Cc2c(nc(N)c(C#N)c2N)O1` (stereo not given) gave HCT116 PTEN-null 94 and bCat KO growth 96.
`FC(F)(F)c1cccc(Sc2nc(-c3ccccc3)nnc2C(F)(F)F)c1` gave HCT116 PTEN-null 11 and bCat KO growth 5.3*.
Screening CCOC(=O)c1cnc(-n2nc(C)cc2C)nc1NC(C)c1ccccc1 (stereo not given) returned Lung fibro prol 17*, H69AR growth 86K 2.0*, HCT116 PTEN-null 3.6*, HUVEC prolif 384 41 and bCat KO growth 2.3*.
`COc1cc(OC)cc(-c2n[nH]c(=S)n2-c2cc(OC)ccc2OC)c1` gave Lung fibro prol 96, H69AR growth 86K 24*, HCT116 PTEN-null 93, HUVEC prolif 384 101 and bCat KO growth 88.
For O=C(CS(=O)(=O)c1cccc(C(F)(F)F)c1)Nc1ccccc1Cl the results were HCT116 PTEN-null 97 and bCat KO growth 94.
For COc1cccc(/C=N/n2cnc3ccccc32)c1OC the results were Lung fibro prol 121, H69AR growth 86K 30*, HCT116 PTEN-null 96, HUVEC prolif 384 95 and bCat KO growth 84.
`CN(C)S(=O)(=O)n1ccnc1` gave Lung fibro prol 103, H69AR growth 86K 96, HCT116 PTEN-null 97, HUVEC prolif 384 102 and bCat KO growth 102.
`Cn1c(CNC(=O)c2ccc(Cl)c(Cl)c2)nnc1SCC(=O)Nc1sc2c(c1C#N)CCCC2` gave Lung fibro prol 95, H69AR growth 86K 48, HUVEC prolif 384 80 and bCat KO growth 7.
Screening O=C(N/N=C/C=C/c1ccccc1)c1cccc(Br)c1 returned Lung fibro prol 77, H69AR growth 86K 37*, HCT116 PTEN-null 57, HUVEC prolif 384 80 and bCat KO growth 59.
`Cc1ccc(-n2c(SCC(=O)NCc3ccco3)nc3sc(C)c(C)c3c2=O)cc1` gave Lung fibro prol 90, H69AR growth 86K 36*, HCT116 PTEN-null 87, HUVEC prolif 384 57 and bCat KO growth 86.
Screening O=c1c2ccccc2oc2nc(-c3ccco3)n(Cc3ccccc3)c(=O)c12 returned Lung fibro prol 106, H69AR growth 86K 82, HCT116 PTEN-null 91, HUVEC prolif 384 98 and bCat KO growth 87.
COc1cccc(C2=CC(c3ccc(N(C)C)cc3)n3nnnc3N2)c1 (stereo not given) was read as Lung fibro prol 89, H69AR growth 86K 15*, HCT116 PTEN-null 23, HUVEC prolif 384 75 and bCat KO growth 20.
COc1cc(NC(=O)CC2NCCNC2=O)cc(OC)c1 (stereo not given) was read as HCT116 PTEN-null 107 and bCat KO growth 101.
CCc1ccc(-c2nc(CN3CCC(C(=O)NCCc4ccc(OC)c(OC)c4)CC3)c(C)o2)cc1 was read as Lung fibro prol 90, H69AR growth 86K 69, HCT116 PTEN-null 15, HUVEC prolif 384 55 and bCat KO growth 2.0*.
CCOC(=O)c1ccc(Nc2nc(C)cc(=O)[nH]2)cc1 was read as Lung fibro prol 112, H69AR growth 86K 88, HCT116 PTEN-null 85, HUVEC prolif 384 96 and bCat KO growth 86.
`COc1ccc(-n2cnc3cc(NS(=O)(=O)c4ccccc4)ccc32)cc1` gave Lung fibro prol 92, H69AR growth 86K 69, HCT116 PTEN-null 71, HUVEC prolif 384 76 and bCat KO growth 80.
Screening N/C(Cc1ccc([N+](=O)[O-])cc1)=N\OC(=O)c1ccc(Br)cc1 returned HCT116 PTEN-null 87 and bCat KO growth 97.
Cc1cc(NCCOCCO)n2ncc(-c3ccc(Cl)cc3)c2n1 was read as Lung fibro prol 41*, H69AR growth 86K 22*, HCT116 PTEN-null 19, HUVEC prolif 384 41 and bCat KO growth 28.
`COc1cc(C)nc(N2CCCC(C(=O)Nc3cc(Cl)ccc3OC)C2)n1` (stereo not given) gave Lung fibro prol 106, H69AR growth 86K 58, HCT116 PTEN-null 79, HUVEC prolif 384 90 and bCat KO growth 87.
